# bovine MsrA act = activators of bovine methionine sulfoxide reductase A | purified bovine MsrA, absorbance read-out | activation, % at 10.6 µM | 360,000 compounds, 0.3% hits; in the data active = activation above about 7.5%;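 also: 0% = vehicle and 100% = reference activator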
# proCasp7 act = counter-screen for procaspase-3 activators: activators of human procaspase-7 | P55210 | recombinant procaspase-7, Ac-DEVD-pNA absorbance 405 nm; D23A/D198A/D206A triple mutant, cannot self-cleave; scale: DMSO 0, 5 µM enzyme 100 | activation, % at 8.5 µM | 330,000 compounds, 0.093% hits | AID 463210;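 active = percent activation above the screen-wide mean plus 3 SD, cut at about 25% in these data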
#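 System: Procaspase-7 triple mutant (PC-7 D3A); measure: % activation from two-timepoint absorbance difference, scaled to controls; times: 1 h compound preincubation, 2 h substrate cleavage, 25 °C; also added: Ac-DEVD-pNA substrate, 400 µM as added; measured by: Epi-absorbance of released pNA at 405 nm, two timepoints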
# procasp3 activ = activators of human procaspase-3 | P42574 | 330,000 compounds, 0.11% hits | recombinant procaspase-3 D3A, Ac-DEVD-pNA absorbance 405 nm | activation, % at 8.5 µM;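 active = activation above the mean of all tested compounds plus 3 SD, cut at about 21% in these data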;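 also: 0% = DMSO alone and 100% = DMSO wells spiked with extra 5 µM PC-3 D3A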
# Target sequence (P42574 whole entry D9A/D28A/D175A): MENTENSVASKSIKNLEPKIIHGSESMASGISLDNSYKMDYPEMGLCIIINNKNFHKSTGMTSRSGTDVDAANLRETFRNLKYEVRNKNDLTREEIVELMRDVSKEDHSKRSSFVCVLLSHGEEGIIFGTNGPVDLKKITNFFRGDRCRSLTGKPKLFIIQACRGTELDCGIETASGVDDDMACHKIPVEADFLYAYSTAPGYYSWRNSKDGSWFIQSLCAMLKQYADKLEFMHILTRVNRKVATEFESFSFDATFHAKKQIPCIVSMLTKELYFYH
#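 Test system: Procaspase-3 D3A mutant, all three cleavage aspartates alanine | Dosing: Single dose, 8.5 µM nominal compound, 0.8% DMSO | Schedule: 1 h preincubation, 2 h reaction | Technique: 405 nm absorbance of p-nitroaniline, reads at 0 and 120 min | Repeats: One well per compound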
# MsrA inhibitor = bovine MsrA inhibition. purified bovine MsrA, absorbance read-out. inhibition, % at 15.5 µM. 360,000 compounds, 0.75% hits. AID 651718; in the data active = inhibition above about 4.5%;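 also: 0% = vehicle wells with enzyme and 100% = reference inhibitor wells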
# Tb MetRS inh = Trypanosoma brucei MetRS inhibition; purified T. brucei MetRS, ATP depletion, Kinase-Glo luminescence; inhibition, % at 11.9 µM; 360,000 compounds, 0.4% hits;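 active = inhibition above a per-plate cutoff of the control wells' mean inhibition plus 3 SD, cut at about 5.5% in these data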;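 also: 0% = DMSO wells median and 100% = median of wells with control inhibitor compound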
#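 technique = Kinase-Glo luminescence, ATP depletion format | system = purified MetRS (methionyl-tRNA synthetase) enzyme from Trypanosoma brucei | timing = 15 min preincubation, 2 h reaction, all 25 °C | evaluation = percent inhibition versus plate control medians | dosing = single dose, 11.9 µM final nominal, 0.9% final DMSO | also added = substrates ATP, L-methionine and bulk Escherichia coli tRNA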
# TbMetRS confirm = Trypanosoma brucei MetRS inhibition confirmed; 1,400 compounds, 93% hits; shares compounds with Tb MetRS inh; T. brucei MetRS enzyme, luminescence (ATP depletion); inhibition, % at 11.9 µM; AID 624412; in the data active = inhibition above about 7%
# Jurkat tox = Jurkat T cell cytotoxicity for MetRS hits; shares compounds with Tb MetRS inh; Jurkat cells viability, ATP luminescence; inhibition, % at 8.3 µM; 1,400 compounds, 12% hits; in the data active = inhibition above about 15%;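 also: 0% = vehicle and 100% = reference inhibitor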
# TbMetRS FP orth = orthogonal test for Trypanosoma brucei MetRS inhibitors. shares compounds with Tb MetRS inh. 1,400 compounds, 44% hits. purified T. brucei MetRS, fluorescence polarization. inhibition, % at 11.9 µM; in the data active = inhibition above about 17%;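 also: 0% = vehicle wells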
# Numbers without * were called inactive; x = no result shown. Most compounds without a hit are left out; they make up all but 1.5% or so of the library.
SMILES,bovine MsrA act,proCasp7 act,procasp3 activ,MsrA inhibitor,Tb MetRS inh,TbMetRS confirm,Jurkat tox,TbMetRS FP orth
COC(=O)C1=C(C)N(Cc2ccccc2C(F)(F)F)C(=NCc2ccc3c(c2)OCO3)NC1c1ccccc1 (centres undefined),x,x,x,0.2,x,x,x,x
CCN(CCOC(=O)Nc1ccc(Cl)cc1)C(=O)Nc1ccc(Cl)cc1,x,x,x,-0.7,x,x,x,x
COc1cc(C2C(C#N)=C(N)Oc3cc(O)ccc32)cc2c1OCO2 (centres undefined),-8.4,5.2,-1.1,1.5,14.5*,2.5,36.1*,4.3
O=C(NCCc1ccc(F)cc1)C(=O)Nc1cc2c3c(c1)CC(=O)N3CCC2,-4.0,1.9,1.9,-0.8,-0.4,x,x,x
CCCCCn1c(C)c(CC(=O)Nc2ccc(Oc3cccnc3)c(C)c2)c2ccccc21,x,x,x,1.0,x,x,x,x
Nc1cc(C(=O)OCC(=O)NCc2ccc(F)cc2)ccc1Cl,-1.9,6.5,7.1,0.7,43.0*,62.6*,-3.9,33.8*
Clc1ccc2[nH]c3c(c2c1)CCc1cn[nH]c1-3,-3.0,1.1,0.6,1.4,31.7*,28.2*,4.8,99.7*
O=C(COc1ccc2ccccc2c1)Nc1nc2ccccc2[nH]1,0.7,4.1,2.6,0.7,9.1*,12.5*,2.1,5.4
C=CCN1C(=O)c2n[nH]c(C(C)C)c2C1c1ccc2c(c1)OCO2 (centres undefined),x,x,x,0.2,x,x,x,x
O=C(O)/C=C1\NC(=O)c2ccccc21,-3.5,4.1,-2.5,0.5,-1.1,x,x,x
O=C(NCCc1nc2ccccc2[nH]1)c1ccc(F)cc1,-2.9,-3.1,0.1,x,6.4*,10.3*,-1.4,1.1
N#Cc1nc(COc2ccc(Cl)cc2Cl)oc1N1CCOCC1,-0.9,-0.8,1.5,1.1,11.2*,21.6*,7.7,6.8
CCCCn1nnnc1SCC(=O)c1cc(Cl)ccc1OC,-2.4,3.7,2.0,0.1,-0.3,x,x,x
O=C(Cc1cccc(Cl)c1)Nc1ccc(Br)cc1,-2.8,9.1,2.7,-1.5,39.7*,60.7*,-0.6,38.8*
Brc1cccc(CNc2nc3ccccc3n2CCN2CCOCC2)c1,-2.6,-0.1,-1.5,2.4,7.5*,20.3*,8.3,4.7
OC(COc1ccc2cc(Br)ccc2c1)Cn1ccnc1 (centres undefined),-1.8,4.9,-2.3,-1.4,6.2*,13.4*,9.4,23.6*
O=C1CC2(CCN(C(=O)C(=O)c3c[nH]c4ccccc34)CC2)Oc2ccccc21,-1.5,12.2,6.3,1.1,20.0*,33.5*,-4.2,17.9*
COC(=O)[C@H](Cc1ccccc1)N1C[C@@H](N2CCC[C@H]2C)CS1(=O)=O,x,x,x,0.5,x,x,x,x
COC(=O)C1=C(C)N(C)C(=NCc2ccccc2)NC1CCc1ccccc1 (centres undefined),x,x,x,-0.8,x,x,x,x
O=C(CN(Cc1ccccc1)C1=NCCS1)c1ccc(Cl)cc1,-10.0,3.0,0.1,-1.0,24.7*,41.8*,12.8,23.1*
NC1=NC(=O)C(=Cc2ccccc2)S1,-11.1,x,x,3.6,0.0,x,x,x
Cc1nnsc1SCCNC(=O)Nc1ccc(Cl)cc1,-3.3,8.5,2.8,0.9,6.5*,11.8*,11.4,14.6
CCOc1ccc(C(=O)Nc2cc(-c3nc4ccccc4[nH]3)ccc2Cl)cc1[N+](=O)[O-],-1.9,-5.9,-7.2,1.9,7.7*,13.6*,5.3,15.3
COC(=O)[C@]12C[C@H](CC(=O)N3CCOCC3)C(=O)N(Cc3ccccc3)C1=C[C@H](C(C)C)O[C@@H]2C1CC1,x,x,x,0.2,x,x,x,x
O=C(C1CCN(S(=O)(=O)N2CCOCC2)CC1)N1CCOCC1,-2.6,5.7,-1.9,-0.3,-0.4,x,x,x
